{"source": "ChEMBL document CHEMBL4819095", "about": "“Development of ciclesonide analogues that block SARS-CoV-2 RNA replication” (Bioorg Med Chem Lett, 2021)", "key": {"Vero C1008 [1]": {"system": "Vero C1008", "assay": "Cytotoxicity against African green monkey Vero E6 cells expressing TMPRSS2 assessed as reduction in cell viability at 20 uM incubated for 18 hrs by LDH assay", "format": "cell-based", "conditions": "chlorocebus sabaeus, vero c1008, 18 h", "in_short": "(§1)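 Vero E6/TMPRSS2 cells exposed for 18 h to compounds at concentrations up to 40 µM. Cytotoxicity read as lactate dehydrogenase (LDH) release. Each independent experiment run in triplicate.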"}, "Vero C1008 [2]": {"system": "Vero C1008", "assay": "Cytotoxicity against African green monkey Vero E6 cells expressing TMPRSS2 assessed as reduction in cell viability upto 40 uM incubated for 18 hrs by LDH assay", "format": "cell-based", "conditions": "chlorocebus sabaeus, vero c1008, 18 h", "in_short": "as §1"}, "Vero C1008 [3]": {"system": "Vero C1008", "assay": "Cytotoxicity against African green monkey Vero E6 cells expressing TMPRSS2 assessed as reduction in cell viability at 40 uM incubated for 18 hrs by LDH assay", "format": "cell-based", "conditions": "chlorocebus sabaeus, vero c1008, 18 h", "in_short": "as §1"}, "SARS-CoV-2 [4]": {"system": "SARS-CoV-2", "assay": "Antiviral activity against SARS-CoV-2 JPN/TY/WK-251 infected in African green monkey Vero E6 cells expressing TMPRSS2 assessed as reduction in viral RNA replication by measuring replication copies assessed per well at 10 uM incubated for 18 hrs by qRT-PCR analysis", "format": "functional"}, "SARS-CoV-2 [5]": {"system": "SARS-CoV-2", "assay": "Antiviral activity against SARS-CoV-2 JPN/TY/WK-251 infected in African Green monkey Vero E6 cells expressing TMPRSS2 assessed as reduction in viral plaques incubated for 18 hrs by plaque reduction assay", "format": "functional, organism-based", "conditions": "Severe acute respiratory syndrome coronavirus 2, dose 0.625-80 µM"}, "[6]": {"conditions": "Severe acute respiratory syndrome coronavirus 2"}}, "note": "Activity calls are given as the source filed them. The rule behind the calls is not given here."}
{"smiles": "C[C@]12C=CC(=O)C=C1CC[C@@H]1[C@@H]2[C@@H](O)C[C@@]2(C)[C@H]1C[C@H]1O[C@@H](C3CCCCC3)O[C@]12C(=O)CN", "values": [{"measurement": "Activity", "setting": "Vero C1008 [1]", "value": "Toxic"}]}
{"smiles": "CC(C)C(=O)NCC(=O)[C@@]12O[C@H](C3CCCCC3)O[C@@H]1C[C@H]1[C@@H]3CCC4=CC(=O)C=C[C@]4(C)[C@H]3[C@@H](O)C[C@@]12C", "values": [{"measurement": "Activity", "setting": "Vero C1008 [2]", "value": "Non-Toxic"}]}
{"smiles": "C[C@]12C=CC(=O)C=C1CC[C@@H]1[C@@H]2[C@@H](O)C[C@@]2(C)[C@H]1C[C@H]1O[C@@H](C3CCCCC3)O[C@]12C(=O)CBr", "values": [{"measurement": "Activity", "setting": "Vero C1008 [3]", "value": "Toxic"}, {"measurement": "Activity", "setting": "SARS-CoV-2 [4]; [6]", "value": "Active"}]}
{"smiles": "C[C@]12C=CC(=O)C=C1CC[C@@H]1[C@@H]2[C@@H](O)C[C@@]2(C)[C@H]1C[C@H]1O[C@@H](C3CCCCC3)O[C@]12C(=O)CO", "note": "[DESISOBUTYRYLCICLESONIDE]", "values": [{"measurement": "Activity", "setting": "Vero C1008 [1]", "value": "Toxic"}, {"measurement": "Activity", "setting": "SARS-CoV-2 [4]; [6]", "value": "Active"}, {"measurement": "Activity", "setting": "SARS-CoV-2 [5]", "value": "Dose-Dependent Effect"}]}
{"smiles": "C[C@]12C=CC(=O)C=C1CC[C@@H]1[C@@H]2[C@@H](O)C[C@@]2(C)[C@H]1C[C@H]1O[C@@H](C3CCCCC3)O[C@]12C(=O)COS(C)(=O)=O", "values": [{"measurement": "Activity", "setting": "Vero C1008 [1]", "value": "Toxic"}, {"measurement": "Activity", "setting": "SARS-CoV-2 [4]; [6]", "value": "Active"}]}
{"smiles": "CC(C)C(=O)OCC(=O)[C@@]12O[C@H](C3CCCCC3)O[C@@H]1C[C@H]1[C@@H]3CCC4=CC(=O)C=C[C@]4(C)[C@H]3[C@@H](O)C[C@@]12C", "note": "[CICLESONIDE]", "values": [{"measurement": "Activity", "setting": "Vero C1008 [2]", "value": "Non-Toxic"}, {"measurement": "Activity", "setting": "SARS-CoV-2 [4]", "value": "5.2 10^5No_unit"}, {"measurement": "Activity", "setting": "SARS-CoV-2 [5]", "value": "Dose-Dependent Effect"}]}
{"smiles": "C[C@]12C=CC(=O)C=C1CC[C@@H]1[C@@H]2[C@@H](O)C[C@@]2(C)[C@H]1C[C@H]1O[C@@H](C3CCCCC3)O[C@]12C(=O)CCl", "values": [{"measurement": "Activity", "setting": "Vero C1008 [2]", "value": "Non-Toxic"}, {"measurement": "Activity", "setting": "SARS-CoV-2 [4]", "value": "4.6 10^5No_unit"}, {"measurement": "Activity", "setting": "SARS-CoV-2 [5]", "value": "Dose-Dependent Effect"}]}
{"smiles": "C[C@]12C=CC(=O)C=C1CC[C@@H]1[C@@H]2[C@@H](O)C[C@@]2(C)[C@H]1C[C@H]1O[C@@H](C3CCCCC3)O[C@]12C(=O)CI", "values": [{"measurement": "Activity", "setting": "Vero C1008 [3]", "value": "Toxic"}]}
{"smiles": "C[C@]12C=CC(=O)C=C1CC[C@@H]1[C@@H]2[C@@H](O)C[C@@]2(C)[C@H]1C[C@H]1O[C@@H](C3CCCCC3)O[C@]12C(=O)CN=[N+]=[N-]", "values": [{"measurement": "Activity", "setting": "Vero C1008 [2]", "value": "Non-Toxic"}, {"measurement": "Activity", "setting": "SARS-CoV-2 [4]", "value": "2.1 10^5No_unit"}, {"measurement": "Activity", "setting": "SARS-CoV-2 [5]", "value": "Dose-Dependent Effect"}]}
{"smiles": "CN(C)CC(=O)[C@@]12O[C@H](C3CCCCC3)O[C@@H]1C[C@H]1[C@@H]3CCC4=CC(=O)C=C[C@]4(C)[C@H]3[C@@H](O)C[C@@]12C", "values": [{"measurement": "Activity", "setting": "Vero C1008 [3]", "value": "Toxic"}]}
